In brackets after ≈: the same amount, converted by molar mass. Activity calls are given as the source filed them. The rule behind the calls is not given here.
Experiments:
Staphylococcus aureus [1] = test: Antibacterial activity against methicillin-resistant Staphylococcus aureus isolate OC17042 harboring gyrA S84L/G106D, parC S80F and parE D732N mutant gene assessed as log reduction in bacterial growth at 2 times MIC measured at 24 hrs by time-kill assay; type: functional
Summary of the method: (§1)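 Overnight MRSA cultures were diluted into fresh cation-adjusted Mueller-Hinton broth to about 5 × 10^6 CFU/ml. […] Samples were plated serially diluted on trypticase soy agar, and CFU were counted after 20-24 h at 37°C. Value is the log10 decrease at 24 h from the starting inoculum; detection limit 100 CFU.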

Staphylococcus aureus [2] = test: Antibacterial activity against methicillin-resistant Staphylococcus aureus isolate OC2838 assessed as log reduction in bacterial growth at 2 times MIC measured at 24 hrs by time-kill assay; type: functional; summary of the method: as §1
Providencia stuartii = test: Ratio of Moxifloxacin MIC90 to compound MIC90 for Providencia stuartii; type: functional
Streptococcus pneumoniae [3] = test: Antibacterial activity against Streptococcus pneumoniae isolate OC6585 assessed as log reduction in bacterial growth at 4 times MIC measured at 6 hrs by time-kill assay; type: functional
Summary of the method: (§2)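 Drug was diluted from 50× stocks made in water or acidified water. Samples were taken at 6 and 24 h and serially diluted onto TSA-5% sheep blood plates. Plates were incubated 20–24 h at 37°C in 5% CO2 before counting CFU. Log10 titer change is given relative to the starting inoculum.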

Streptococcus pneumoniae [4] = test: Antibacterial activity against Streptococcus pneumoniae isolate OC6608 by broth microdilution method; type: functional
Summary of the method: (§3)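 CLSI M07-A7 broth microdilution MIC. Medium was cation-adjusted Mueller-Hinton broth. For S. pneumoniae it was Mueller-Hinton supplemented with 5% lysed horse blood. CLSI quality-control strains were included as appropriate.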

Streptococcus pneumoniae [5] = test: Antibacterial activity against Streptococcus pneumoniae R6 by agar dilution method; type: functional
Summary of the method: (§4)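 MICs for the resistance-selection studies were determined by CLSI agar dilution on Mueller-Hinton medium. For S. pneumoniae the medium was supplemented with 5% lysed horse blood. For MRSA fluctuation-assay strains an arithmetic agar dilution scheme was used for a more precise MIC.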

Streptococcus pneumoniae [6] = test: Antibacterial activity against Streptococcus pneumoniae isolate OC6610 by broth microdilution method; type: functional; summary of the method: as §3
Staphylococcus aureus [7] = test: Antibacterial activity against methicillin-resistant Staphylococcus aureus isolate OC15425 harboring gyrA S84L and parC S80F mutant gene by agar dilution method; type: functional; summary of the method: as §4
Streptococcus pneumoniae [8] = test: Antibacterial activity against Streptococcus pneumoniae isolate OC6790 assessed as log reduction in bacterial growth at 4 times MIC measured at 6 hrs by time-kill assay; type: functional; summary of the method: as §2
Streptococcus pneumoniae [9] = test: Antibacterial activity against Streptococcus pneumoniae isolate OC7348 assessed as log reduction in bacterial growth at 4 times MIC measured at 24 hrs by time-kill assay; type: functional; summary of the method: as §2
Klebsiella pneumoniae = test: Antibacterial activity against Klebsiella pneumoniae by broth microdilution method; type: functional
Summary of the method: (§5)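 MICs by CLSI M07-A7 broth microdilution in cation-adjusted Mueller-Hinton medium. For S. pneumoniae the medium was supplemented with 5% lysed horse blood. CLSI quality control strains were run alongside as appropriate.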

[10] = test system: Staphylococcus epidermidis; test: Antibacterial activity against methicillin-resistant Staphylococcus epidermidis by broth microdilution method; type: functional
Streptococcus pneumoniae [11] = test: Antibacterial activity against Streptococcus pneumoniae isolate OC6610 assessed as log reduction in bacterial growth at 2 times MIC measured at 6 hrs by time-kill assay; type: functional; summary of the method: as §2
Enterococcus faecium = test: Antibacterial activity against Enterococcus faecium by broth microdilution method; type: functional; summary of the method: as §5
Streptococcus pneumoniae [12] = test: Antibacterial activity against Streptococcus pneumoniae isolate OC6608 assessed as log reduction in bacterial growth at 4 times MIC measured at 24 hrs by time-kill assay; type: functional; summary of the method: as §2
Klebsiella aerogenes = test: Antibacterial activity against Enterobacter aerogenes by broth microdilution method; type: functional; summary of the method: as §5
Staphylococcus aureus [13] = test: Antibacterial activity against methicillin-resistant Staphylococcus aureus isolate OC17042 harboring gyrA S84L/G106D, parC S80F and parE D732N mutant gene assessed as log reduction in bacterial growth at 4 times MIC measured at 24 hrs by time-kill assay; type: functional; summary of the method: as §1
Streptococcus pneumoniae [14] = test: Antibacterial activity against Streptococcus pneumoniae isolate OC7348 assessed as log reduction in bacterial growth at 4 times MIC measured at 6 hrs by time-kill assay; type: functional; summary of the method: as §2
Streptococcus pneumoniae [15] = test: Antibacterial activity against Streptococcus pneumoniae isolate OC7348 assessed as log reduction in bacterial growth at 2 times MIC measured at 24 hrs by time-kill assay; type: functional; summary of the method: as §2
Streptococcus pneumoniae [16] = test: Antibacterial activity against Streptococcus pneumoniae ATCC 49619 by broth microdilution method; type: functional; summary of the method: as §5
Staphylococcus aureus [17] = test: Antibacterial activity against methicillin-, ciprofloxacin-resistant Staphylococcus aureus by broth microdilution method; type: functional; summary of the method: as §3
Staphylococcus aureus [18] = test: Antibacterial activity against methicillin-resistant Staphylococcus aureus isolate OC8525 harboring wild type quinolone resistance-determining region assessed as log reduction in bacterial growth at 2 times MIC measured at 24 hrs by time-kill assay; type: functional; summary of the method: as §1
Streptococcus pneumoniae [19] = test: Antibacterial activity against Streptococcus pneumoniae isolate OC5462 assessed as log reduction in bacterial growth at 4 times MIC measured at 24 hrs by time-kill assay; type: functional; summary of the method: as §2
Streptococcus pneumoniae [20] = test: Ratio of Moxifloxacin MIC90 to compound MIC90 for ciprofloxacin-resistant Streptococcus pneumoniae; type: functional
Streptococcus pneumoniae [21] = test: Antibacterial activity against multidrug resistant Streptococcus pneumoniae by broth microdilution method; type: functional, organism-based
Summary of the method: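 CLSI M07-A7 broth microdilution MIC in cation-adjusted Mueller-Hinton medium. For S. pneumoniae the medium was supplemented with 5% lysed horse blood. CLSI quality-control strains were included as appropriate.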

Staphylococcus aureus [22] = test: Antibacterial activity against methicillin-resistant Staphylococcus aureus isolate OC8530 harboring gyrA S84L and parC I143V mutant gene assessed as log reduction in bacterial growth at 2 times MIC measured at 24 hrs by time-kill assay; type: functional
Summary of the method: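 Time-kill in cation-adjusted Mueller-Hinton broth. […] Samples were taken up to 24 h, serially diluted onto TSA and counted after 20–24 h at 37°C. Result is log10 decrease at 24 h from the starting inoculum; detection limit 100 CFU.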

Staphylococcus aureus [23] = test: Antibacterial activity against methicillin-resistant Staphylococcus aureus isolate OC12501 assessed as log reduction in bacterial growth at 2 times MIC measured at 24 hrs by time-kill assay; type: functional; summary of the method: as §1
Staphylococcus aureus [24] = test: Antibacterial activity against methicillin-resistant Staphylococcus aureus isolate OC8525 harboring wild type quinolone resistance-determining region by broth microdilution method; type: functional
Enterobacter cloacae = test: Antibacterial activity against Enterobacter cloacae by broth microdilution method; type: functional
Streptococcus pneumoniae [25] = test: Antibacterial activity against Streptococcus pneumoniae isolate OC7376 assessed as log reduction in bacterial growth at 4 times MIC measured at 6 hrs by time-kill assay; type: functional; summary of the method: as §2
Streptococcus pneumoniae [26] = test: Antibacterial activity against Streptococcus pneumoniae isolate OC7189 assessed as log reduction in bacterial growth at 4 times MIC measured at 24 hrs by time-kill assay; type: functional; summary of the method: as §2
Streptococcus pneumoniae [27] = test: Antibacterial activity against Streptococcus pneumoniae isolate OC6585 by broth microdilution method; type: functional; summary of the method: as §3
Streptococcus pneumoniae [28] = test: Antibacterial activity against Streptococcus pneumoniae isolate OC7368 assessed as log reduction in bacterial growth at 2 times MIC measured at 24 hrs by time-kill assay; type: functional; summary of the method: as §2

## COc1c(N2CCC/C(=C(\F)CN)C2)c(F)cc2c(=O)c(C(=O)O)cn(C3CC3)c12 [ACORAFLOXACIN]
Staphylococcus aureus [1]
  deltalog10CFU/ml: 3.8
Staphylococcus aureus [2]
  deltalog10CFU/ml: 4.1
Providencia stuartii
  Ratio: 16
Streptococcus pneumoniae [3]
  deltalog10CFU/ml: 4.3
Streptococcus pneumoniae [4]
  MIC: 0.06 µg/mL (≈ 0.143 µM)
Streptococcus pneumoniae [5]
  MIC: 0.015 µg/mL (≈ 0.0358 µM)
Streptococcus pneumoniae [6]
  MIC: 0.5 µg/mL (≈ 1.19 µM)
Staphylococcus aureus [7]
  MIC: 0.12 µg/mL (≈ 0.286 µM)
Streptococcus pneumoniae [8]
  deltalog10CFU/ml: 3.6
Streptococcus pneumoniae [9]
  deltalog10CFU/ml: 6.5
Klebsiella pneumoniae
  MIC50: 0.12 µg/mL (≈ 0.286 µM)
  MIC90: 0.25 µg/mL (≈ 0.596 µM)
[10]
  MIC50: 0.12 µg/mL (≈ 0.286 µM)
  MIC90: 0.25 µg/mL (≈ 0.596 µM)
Streptococcus pneumoniae [11]
  deltalog10CFU/ml: 3.4
Enterococcus faecium
  MIC50: 0.5 µg/mL (≈ 1.19 µM)
  MIC90: 4 µg/mL (≈ 9.54 µM)
Streptococcus pneumoniae [12]
  deltalog10CFU/ml: 7.1
Klebsiella aerogenes
  MIC50: 0.12 µg/mL (≈ 0.286 µM)
  MIC90: 0.25 µg/mL (≈ 0.596 µM)
Staphylococcus aureus [13]
  deltalog10CFU/ml: 3.5
Streptococcus pneumoniae [14]
  deltalog10CFU/ml: 3.6
Streptococcus pneumoniae [15]
  deltalog10CFU/ml: 7
Streptococcus pneumoniae [16]
  MIC50: 0.015 µg/mL (≈ 0.0358 µM)
  MIC90: 0.12 µg/mL (≈ 0.286 µM)
Staphylococcus aureus [17]
  MIC50: 0.25 µg/mL (≈ 0.596 µM)
  MIC90: 0.25 µg/mL (≈ 0.596 µM)
Staphylococcus aureus [18]
  deltalog10CFU/ml: 5.1
Streptococcus pneumoniae [19]
  deltalog10CFU/ml: 6.8
Streptococcus pneumoniae [20]
  Ratio: 9
Streptococcus pneumoniae [21]
  Activity: Active
Staphylococcus aureus [22]
  deltalog10CFU/ml: 6.3
Staphylococcus aureus [23]
  deltalog10CFU/ml: 6.2
Staphylococcus aureus [24]
  MIC: 0.008 µg/mL (≈ 0.0191 µM)
Enterobacter cloacae
  MIC50: 0.12 µg/mL (≈ 0.286 µM)
  MIC90: 0.12 µg/mL (≈ 0.286 µM)
Streptococcus pneumoniae [25]
  deltalog10CFU/ml: 5.3
Streptococcus pneumoniae [26]
  deltalog10CFU/ml: 7.2
Streptococcus pneumoniae [27]
  MIC: 0.25 µg/mL (≈ 0.596 µM)
Streptococcus pneumoniae [28]
  deltalog10CFU/ml: 7.2

— ChEMBL document CHEMBL1255444, “In vitro antibacterial activities of JNJ-Q2, a new broad-spectrum fluoroquinolone” (Antimicrob Agents Chemother, 2010)
